Bioassay records: PubChem BioAssay, Johns Hopkins Ion Channel Center
TRPC4 potent = positive allosteric modulators of TRPC4, primary screen, cell-based, mouse TRPC4beta, HEK293 mu-opioid, Fluo-4 calcium; DAMGO EC20, Fluo-4 Ca2+ flux; hits give high values; B-score at 10 µM; 310,000 compounds, 0.42% hits;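 active = B-score of calcium response area above 5 SD of library B-scores, with initial fluorescence ratio within 5 SD of library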
Target sequence (Q9QUQ5 whole entry, looked up): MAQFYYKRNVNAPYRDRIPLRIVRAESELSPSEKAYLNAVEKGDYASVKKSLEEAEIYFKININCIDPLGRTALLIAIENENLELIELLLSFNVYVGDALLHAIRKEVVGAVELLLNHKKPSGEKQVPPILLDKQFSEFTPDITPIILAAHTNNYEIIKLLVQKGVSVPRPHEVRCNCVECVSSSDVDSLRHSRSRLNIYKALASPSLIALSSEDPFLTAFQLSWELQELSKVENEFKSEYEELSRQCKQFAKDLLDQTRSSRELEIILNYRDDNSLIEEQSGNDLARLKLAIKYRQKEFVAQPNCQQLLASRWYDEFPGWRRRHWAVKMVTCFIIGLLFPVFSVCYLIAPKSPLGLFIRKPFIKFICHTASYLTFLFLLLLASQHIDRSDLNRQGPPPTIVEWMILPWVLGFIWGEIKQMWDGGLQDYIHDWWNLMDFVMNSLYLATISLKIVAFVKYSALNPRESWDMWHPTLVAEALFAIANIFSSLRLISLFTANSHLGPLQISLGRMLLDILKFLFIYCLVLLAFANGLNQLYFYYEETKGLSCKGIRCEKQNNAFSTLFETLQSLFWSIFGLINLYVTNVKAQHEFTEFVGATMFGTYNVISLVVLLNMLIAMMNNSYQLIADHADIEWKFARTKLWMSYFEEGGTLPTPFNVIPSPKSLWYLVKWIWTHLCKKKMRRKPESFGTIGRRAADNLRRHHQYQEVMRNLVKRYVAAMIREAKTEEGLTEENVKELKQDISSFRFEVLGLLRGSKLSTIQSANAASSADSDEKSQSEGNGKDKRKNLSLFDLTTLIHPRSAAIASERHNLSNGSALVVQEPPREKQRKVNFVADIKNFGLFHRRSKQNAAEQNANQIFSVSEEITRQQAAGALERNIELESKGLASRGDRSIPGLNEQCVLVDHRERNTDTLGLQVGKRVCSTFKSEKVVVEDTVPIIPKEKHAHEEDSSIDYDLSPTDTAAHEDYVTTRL
TRPC4 act = activators of mouse TRPC4 channel, primary screen, Fluo4 calcium, HEK293 TRPC4beta/mu-opioid cells | Fluo4 calcium fluorescence; hits give high values | B-score at 10 µM | 310,000 compounds, 0.49% hits;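 active = B-score above 5 SD of library B-scores, and initial fluorescence ratio not above library mean plus 5 SD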;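 note: positive B-score marks a calcium rise read as TRPC4 activation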
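Assay system: HEK293 stable line with TRPC4beta plus mu-opioid receptor. Times: dye 45 min RT, read 110 s. Measured by: kinetic Fluo4 calcium fluorescence. Measure: B score of integrated ratio. Controls: assay buffer as low control, maximal DAMGO as high control.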
TRPC4 inh = inhibitors of mouse TRPC4 channel, primary screen, Fluo4 calcium, HEK293 TRPC4beta/mu-opioid cells | Short transient receptor potential channel 4 (Mus musculus), Q9QUQ5 | DAMGO-evoked Fluo4 calcium flux; hits give low values | B-score at 10 µM | 300,000 compounds, 0.39% hits;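 active = B-score over 3 SD under the library average, no early fluorescence shift, positive overall ratio signal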
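Signal: kinetic Fluo4 fluorescence imaging of calcium influx. Material: stable TRPC4beta/mu-opioid receptor HEK293 cells. Probe or stimulus: DAMGO in two steps, submaximal then maximal.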
TRPC6 act = mouse TRPC6 channel activators, primary screen, cell-based, HEK293, membrane potential dye; HEK293-TRPC6 membrane potential dye fluorescence; hits give high values; 310,000 compounds, 0.13% hits; Short transient receptor potential channel 6 (Mus musculus), Q61143; AID 2550, 2010; B-score at 10 µM;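 active = B-score of the integrated fluorescence ratio above library mean plus 3 SD, and starting fluorescence ratio within library mean plus 5 SD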;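 note: higher score means more depolarization so channel activation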
TRPC6 inh = mouse TRPC6 channel inhibitors, primary screen, cell-based, HEK293, membrane potential dye; AID 2553, 2010; ACh-evoked depolarization; hits give low values; 310,000 compounds, 1.1% hits; B-score at 10 µM; Short transient receptor potential channel 6 (Mus musculus), Q61143;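 active = B-score under library mean minus 3 SD, initial fluorescence not abnormally high, positive integrated signal ratio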;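 note: B-score derived from integrated fluorescence ratio over the kinetic read; more negative B-score means stronger inhibition of depolarization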
Hits are given with their value; n = inactive. Most compounds without a hit are left out; they make up all but 2.3% or so of the library.

SMILES	TRPC4 potent	TRPC4 act	TRPC4 inh	TRPC6 act	TRPC6 inh
CCOc1cc2sc(N3CCC(C(=O)NCCCN4CCCC4=O)CC3)nc2cc1Br	n	n	n	n	n
Cc1oc(-c2ccc(Cl)cc2)nc1CS(=O)CC(=O)NCCN1CCCCCC1 (centres undefined)	n	n	n	n	n
CN1CCN(Cc2nc3c(c(=O)[nH]c(=O)n3C)n2CCc2ccccc2)CC1	n	n	n	n	n
COc1ccc2c(Cl)c(-c3nnc4n3CCCCC4)sc2c1	n	167	n	n	n
COc1ccc(C(CNC(=O)C(C)c2ccc3cc(OC)ccc3c2)N(C)C)cc1 (centres undefined)	n	204	n	n	n
Cc1cccc(-c2n[nH]c(=S)n2/N=C/c2ccc(C)o2)c1	n	n	n	n	n
Cc1cccc(C)c1N1CCc2cn[nH]c21	n	n	-6	n	n
CC(C)c1ccc(NC(=O)N(CCc2nc3ccccc3[nH]2)C2CCCC2)cc1	n	75	-7	n	n
O=C(Nc1cccc([N+](=O)[O-])c1)c1ccc(N2CCCC2=O)cc1	n	n	n	n	n
CCCCCc1c(O)nc(SCCN(C)C)[nH]c1=O	n	93	n	n	n
COC(=O)C(NC(=O)CSc1nc(N)cc(=O)[nH]1)c1ccccc1 (centres undefined)	n	n	n	n	n
O=C(COc1ccc(Br)cc1)N1CCN(S(=O)(=O)/C=C/c2ccccc2)CC1	11	n	n	n	n
CC(NC(=O)OCc1ccccc1)C(=O)NCC(=O)NC(Cc1ccc(OC(C)(C)C)cc1)C(=O)OC(C)(C)C (centres undefined)	n	n	n	n	n
O=c1c2ccccc2oc2cc(OCc3cccc(F)c3)cc(O)c12	n	n	n	n	n
N=C(N)SCc1ccccn1	38	n	n	n	n
CN(C)CC(=O)N1c2ccccc2Sc2ccc(Cl)cc21	n	n	n	n	n
CC(C)(C)c1ccccc1OCCCCCn1ccnc1	42	n	n	n	n
Fc1ccc(-c2cc(C(F)(F)C(F)F)[nH]n2)cc1	n	71	n	n	n
CCN(CC)CCCNC(=O)c1cc2nc(-c3ccccc3)cc(C(F)(F)F)n2n1	11	n	n	n	n
O=C(CCC(=O)Nc1ccc(Br)cc1)N/N=C/c1ccc(F)cc1	n	n	n	n	n
COc1ccc(CC(=O)Nc2c(C(=O)N3CCN(c4ccccc4)CC3)oc3ccccc23)cc1OC	n	n	n	n	n
CCOc1ccc(Br)cc1/C(C)=N\NC1=NCCN1	n	82	n	n	n
CCC(C)c1ccc(NC(=S)Nc2ccc(OC)cc2)cc1 (centres undefined)	n	n	n	n	n
COc1ccccc1OCCn1ccnc1	n	n	n	n	n
COc1ccccc1N1CCN(S(=O)(=O)c2c(C)[nH]c(=O)[nH]c2=O)CC1	n	n	n	n	n
SMILES	TRPC4 potent	TRPC4 act	TRPC4 inh	TRPC6 act	TRPC6 inh
CC(=O)OCCCN1C(=O)c2cccc3cc(Br)cc(c23)C1=O	n	n	-6	n	n
CCOc1c(Cl)cc(CNCC(C)C)cc1OC	n	n	n	n	n
CN1/C(=C\C=O)C(C)(C)c2ccccc21	n	n	n	n	n
O=C(c1ccc(Cl)c(Cl)c1)N1CCN(c2ccccn2)CC1	n	n	n	n	n
N#Cc1ccc(N2CCCNCC2)nc1	n	44	n	n	n
CCCCn1c(=N)n(CC(O)COc2ccccc2)c2ccccc21 (centres undefined)	n	n	n	n	n
CCC(=O)N1CCc2cc(S(=O)(=O)NCCCN(CC)Cc3ccccc3)ccc21	n	50	n	n	n
Cc1cccc(N2CCN(C(=O)c3ccc(CNc4c(N5CCC(C)CC5)c(=O)c4=O)cc3)CC2C)c1 (centres undefined)	n	n	n	n	n
CCCCC(CC)c1nnc(NC(=O)c2cccs2)s1 (centres undefined)	n	n	-9	n	n
